This passage reports logD, pC25 and pC60 results from ChEMBL document CHEMBL1121860, “Characterization of alpha-adrenoceptor populations. Quantitative relationships between cardiovascular effects initiated at central and peripheral alpha-adrenoceptors” (J Med Chem, 1981).

SMILES strings stand for the structures.

Data set [1] in a line: Partition coefficient (logD7.4). The data set is classed as physicochemical. The settings on record: octanol/water, pH 7.4. Put shortly: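 Octanol against 0.1 M phosphate buffer at pH 7.4 and 37 °C. Drug at about 10^-4 M in octanol-saturated buffer was shaken for 1 h with buffer-saturated octanol, then left standing 6 h. Buffer-phase drug was measured by UV at λmax before and after partitioning, with GLC or potentiometric titration used for some compounds. Apparent P' is the mean of six partition experiments.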

Data set [2] deals with T1, Adrenergic receptor alpha (Rattus norvegicus) (UniProt P15823+P23944+P43140+P22086+P19328+P22909). Put plainly: Central hypotensive activity in anesthetized normotensive rats. In kind it is functional. Put shortly: (§1)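 Male normotensive Wistar rats (190-220 g), pentobarbitone sodium 75 mg/kg ip, ventilated, ~37 °C; iv jugular dosing, one single dose per rat, randomized; carotid arterial pressure after ≥20 min equilibration with heparin; rats with MAP <100 or >150 mmHg excluded. Maximal MAP fall as % of preinjection; pC25 = log reciprocal dose (μmol/kg) for 25% fall, from log dose-response curves; points mean of 5-6 experiments.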

In data set [3] the target is T1, Adrenergic receptor alpha (Rattus norvegicus). Put plainly: Peripheral hypertensive activity in pithed normotensive rats. In kind it is functional. Summed up: (§2)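 Normotensive rats under hexobarbitone sodium 150 mg/kg ip, pithed via orbit, ventilated, ~37 °C, heparinized; after 20 min equilibration, single iv jugular doses in random order, 3-4 per rat with recovery between; carotid MAP rise (mmHg). pC60 = log reciprocal dose (μmol/kg) raising MAP by 60 mmHg, from log dose-response curves; points mean of 5-6 experiments.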

Data set [4] shares this target. Put plainly: Tested for central hypotensive activity in anesthetized normotensive rats at alpha adrenoceptor expressed as 25% decrease in mean arterial pressure. Summed up:
as §1

Data set [5] shares this target. Put plainly: Tested for peripheral hypertensive activity in pithed normotensive rats at alpha adrenoceptor expressed as increase in mean arterial pressure by 60 mmHg. Put shortly: as §2

Broadly, the logD is the decadic logarithm of the distribution of all forms, ionised or not, between an organic phase and buffer at a given pH. Low readings indicate a more hydrophilic compound, high ones a more lipophilic compound. In turn, `Clc1cccc(Cl)c1/C=N/NC1=NCCN1` showed a logD in data set [1] of 2.12. This compound also registered a pC25 in data set [2] of 0.63. Besides, in data set [3], the pC60 stood at 0.23.

Turning to `Clc1cccc(Cl)c1NC1=NCCCN1`, the pC60 in data set [3] was -0.79.

For `CC(Oc1c(Cl)cccc1Cl)C1=NCCN1` (stereo not given) [LOFEXIDINE], the logD in data set [1] worked out at 0.73. Also, the pC25 in data set [2] is 2.09. In addition, the pC60 in data set [3] was 1.99.

For the compound `FC(F)(F)c1cc(Br)cc(Br)c1NC1=NCCN1`, the logD in data set [1] was determined as 2.8. In data set [3], the pC60 is -0.26.

In data set [2], `Cc1cccc(C)c1NC1=NCCCS1` yielded a pC25 of 0.62. Also, in data set [3], the pC60 was -0.02.

In turn, `Clc1cccc(Cl)c1NC1=NCCN1` showed a pC25 in data set [2] of 2.04. The pC60 in data set [3] was found to be 1.78.

In the case of `Clc1cccc(Cl)c1SC1=NCCN1`, the logD in data set [1] came to 1.36. The compound also showed a pC25 in data set [2] of 0.88. This compound also yielded a pC60 in data set [3] of 1.24.

In turn, `Clc1cccc(Cl)c1N=C1NCCN1` [CLONIDINE] returned a logD in data set [1] of 0.85.

For the compound `C=CCN1CCc2nc(N)sc2CC1` [TALIPEXOLE], in data set [1], the logD is 1.09. Also, the pC25 in data set [2] was determined as 1.43. The pC60 in data set [3] stood at 0.69.

With `c1ccc2c(c1)CCCC2C1=NCCN1` (stereo not given) [TETRAHYDROZOLINE], in data set [1], the logD is -0.9. Moreover, in data set [2], the pC25 was -0.16. In addition, in data set [3], the pC60 was found to be 0.9.

In data set [1], `Cc1cccc(C)c1/N=C1/NCCO1` returned a logD of 1.28. Moreover, the pC25 in data set [4] is 1.96. For the same compound, the pC60 in data set [5] amounted to 1.51.

For the compound `Clc1cc(Br)cc(Cl)c1N=C1NCCN1`, the logD in data set [1] worked out at 2.31. Moreover, the pC25 in data set [2] was found to be 0.84. This compound displayed a pC60 in data set [3] of 1.22.

Compound `Cc1cccc(C)c1N=C1NCCCS1` [XYLAZINE] displayed a logD in data set [1] of 1.34.

Take `Cc1csc(Cl)c1NC1=NCCN1` [TIAMENIDINE]: the logD in data set [1] was -0.17. This compound also yielded a pC25 in data set [2] of 0.69. Moreover, in data set [3], the pC60 amounted to 1.2.

As for `Clc1cccc(Cl)c1CC1=NCCN1`, the logD in data set [1] is -0.53. In addition, the pC25 in data set [2] amounted to 0.68. Also, in data set [3], the pC60 was 1.17.

Regarding `CC[C@H]1CCC[C@@H](C)[C@@H]1NC1=NCCO1`, the logD in data set [1] was found to be 1.39. This compound returned a pC25 in data set [4] of 2.32. In data set [5], the pC60 was 2.11.

For the compound `Brc1cc(Br)c(N=C2NCCN2)c(Br)c1`, the logD in data set [1] came to 2.51. The compound further gave a pC60 in data set [3] of 0.65.

Take `c1cc2c(c(NC3=NCCN3)c1)CCCC2` [TRAMAZOLINE]: the logD in data set [1] is -0.62. In data set [2], this compound registered a pC25 of 0.55. For the same compound, the pC60 in data set [3] stood at 1.8.

`Clc1cccc(Cl)c1N=C1NCCCN1`: in data set [1], the logD was -0.34.

Take `c1ccc2c(CC3=NCCN3)cccc2c1` [NAPHAZOLINE]: the logD in data set [1] was -0.52. In addition, in data set [2], the pC25 was found to be 0.95. The compound also yielded a pC60 in data set [3] of 1.83.

Consider `CCN1CCc2nc(N)oc2CC1` [AZEPEXOLE], for which the logD in data set [1] turned out to be 0.05. The pC25 in data set [2] was -0.14. In data set [3], the pC60 was -0.41.

`Brc1c(NC2=NCCN2)ccc2nccnc12` [BRIMONIDINE] returned a logD in data set [1] of 0.31. In data set [2], this compound had a pC25 of 1.55. The pC60 in data set [3] worked out at 1.56.

`Clc1cccc(Cl)c1C1=CN2CCN=C2S1` showed a logD in data set [1] of 2.02. Also, the pC25 in data set [2] was 2.77. In data set [3], the pC60 stood at 2.4.

For the compound `Cc1cc(C(C)(C)C)cc(C)c1CC1=NCCN1` [XYLOMETAZOLINE], in data set [1], the logD is 0.4. The same compound came in with a pC25 in data set [2] of 0.26. The pC60 in data set [3] was 1.12.
